Experimental data reported in ChEMBL document CHEMBL3272325, “Structure-activity relationships of dimeric Catharanthus alkaloids. 1. Deacetylvinblastine amide (vindesine) sulfate” (J Med Chem, 1978).

Tests used:
[1] = Antitumor activity against mouse Ridgeway osteogenic sarcoma cells allografted in mouse at 0.5 to 0.7 mg/kg/day, ip; type: functional; conditions: route intraperitoneal
Summary of the method: (§1)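 Sulfate salts given ip on days 1-9 against ROS and GLS in mice; tumor growth scored as percent inhibition versus controls (+++ = 75-100%, ++ = 50-75%, ± = under 25%).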

[2] = Antitumor activity against mouse Gardner lymphosarcoma cell allografted in mouse at 0.5 to 0.7 mg/kg/day, ip; type: functional; conditions: route intraperitoneal; summary of the method: as §1
Blood = test: Biodistribution in po dosed rat blood using [3H]-labeled drug relative to Iv dosing; type: ADME, organism-based; conditions: in vivo

SMILES | TGI [1] [%] | TGI [2] [%] | Drug uptake (Blood) [%]
CC[C@]1(O)C[C@H]2CN(CCc3c([nH]c4ccccc34)[C@@](C(=O)OC)(c3cc4c(cc3OC)N(C)[C@H]3[C@@](O)(C(N)=O)[C@H](O)[C@]5(CC)CCCN6CC[C@]43[C@@H]65)C2)C1.O=S(=O)(O)O | 50 | 50 | 
CC[C@]1(O)C[C@@H]2CN(CCc3c([nH]c4ccccc34)[C@@](C(=O)OC)(c3cc4c(cc3OC)N(C)[C@H]3[C@@](O)(C(N)=O)[C@H](O)[C@]5(CC)C=CCN6CC[C@]43[C@@H]65)C2)C1 [VINDESINE] |  |  | 1
